Data taken from ChEMBL document CHEMBL1122273, “5-sulfamoylorthanilic acids, a sulfonamide series with salidiuretic activity” (J Med Chem, 1983).

Key:
[1] = Partion coefficient in octanol/H2O system at pH=7; type: physicochemical
How it was run: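 Partition between octanol and Britton-Robinson buffer, measured across pH 0–13; value read at pH 7.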

[2] = Solubility of compound in water was determined; type: physicochemical; settings: buffer
Canis familiaris [3] = experiment: Saluretic activity in the dog measured as concentration of Na+ in urinary excretion (2 animals/dose) at (dose 0.1 mg/Kg, perorally); type: functional, Canis lupus familiaris, Urine
How it was run: (§1)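 Male beagles trained to rest on a table and to accept stomach tube and catheter. Food withdrawn 24 h before, tap water ad libitum. Bladder emptied by catheter, then 20 mL/kg tap water by stomach tube. Catheterized hourly up to 8 h with 4 mL/kg water orally each time; first 2 h urine served as control. Oral dosing after second catheterization. Pooled 1–6 h urine; Na⁺/K⁺ by flame photometry, Cl⁻ argentometrically.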

Canis familiaris [4] = experiment: Saluretic activity in the dog measured as concentration of Na+ in urinary excretion (2 animals/dose) at (dose 1.56 mg/Kg, perorally); type: functional, Canis lupus familiaris, Urine; how it was run: as §1
Canis familiaris [5] = experiment: Diuretic activity in the dog (2 animals/dose) at (dose 0.1 mg/Kg), when administered perorally; type: functional, Canis lupus familiaris, Urine
How it was run: (§2)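 Trained male beagles, fasted 24 h with tap water ad libitum. Bladder emptied by catheter, then 20 mL/kg tap water by stomach tube, with 4 mL/kg water at each hourly catheterization up to 8 h. The first 2 h of urine served as control. Oral dosing came after the second catheterization, and 1–6 h urine was pooled. Na⁺ and K⁺ were measured by flame photometry, Cl⁻ argentometrically, in mequiv/kg.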

Canis familiaris [6] = experiment: Diuretic activity in the dog (2 animals/dose) at (dose 0.4 mg/Kg), when administered perorally; type: functional, Canis lupus familiaris, Urine; how it was run: as §2
Canis familiaris [7] = experiment: Diuretic activity in the dog (2 animals/dose) at (dose 1.56 mg/Kg), when administered perorally; type: functional, Canis lupus familiaris, Urine; how it was run: as §2
Canis familiaris [8] = experiment: Saluretic activity in the dog measured as concentration of K+ in urinary excretion (2 animals/dose) at (dose 0.025 mg/Kg, perorally); type: functional, Canis lupus familiaris, Urine
How it was run: (§3)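 Male beagles trained to the procedures, food withdrawn 24 h before, tap water ad libitum. Bladder emptied by catheter, then 20 mL/kg tap water by stomach tube, plus 4 mL/kg orally at each hourly catheterization up to 8 h. The first 2 h of urine served as control. Compound given orally after the second catheterization. Urine from 1–6 h post-dose pooled; Na⁺ and K⁺ by flame photometry, Cl⁻ argentometrically, in mequiv/kg.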

Canis familiaris [9] = experiment: Saluretic activity in the dog measured as concentration of K+ in urinary excretion (2 animals/dose) at (dose 0.1 mg/Kg, perorally); type: functional, Canis lupus familiaris, Urine; how it was run: as §3
Canis familiaris [10] = experiment: Saluretic activity in the dog measured as concentration of K+ in urinary excretion (2 animals/dose) at (dose 0.4 mg/Kg, perorally); type: functional, Canis lupus familiaris, Urine; how it was run: as §3
Canis familiaris [11] = experiment: Saluretic activity in the dog measured as concentration of K+ in urinary excretion (2 animals/dose) at (dose 1.56 mg/Kg, perorally); type: functional, Canis lupus familiaris, Urine; how it was run: as §3
Canis familiaris [12] = experiment: Saluretic activity in the dog measured as concentration of Na+ in urinary excretion (2 animals/dose) at (dose 0.4 mg/Kg, perorally); type: functional, Canis lupus familiaris, Urine; how it was run: as §1
Canis familiaris [13] = experiment: Saluretic activity in the dog measured as concentration of Cl - in urinary excretion (2 animals/dose) at (dose 0.1 mg/Kg, perorally); type: functional, Canis lupus familiaris, Urine; how it was run: as §3
Canis familiaris [14] = experiment: Saluretic activity in the dog measured as concentration of Cl - in urinary excretion (2 animals/dose) at (dose 1.56 mg/Kg, perorally); type: functional, Canis lupus familiaris, Urine; how it was run: as §3
Canis familiaris [15] = experiment: Saluretic activity in the dog measured as concentration of Cl - in urinary excretion (2 animals/dose) at (dose 0.4 mg/Kg, perorally); type: functional, Canis lupus familiaris, Urine; how it was run: as §3
Canis familiaris [16] = experiment: sodium excretion collected at 1-6 h time after oral administration in dog (four animals per dose) dosed at 0.05 mg/kg.; type: functional, Canis lupus familiaris
How it was run: (§4)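 Trained male beagles, four per dose, fasted 24 h with tap water ad libitum. After bladder emptying, given 20 mL/kg tap water by stomach tube, then 4 mL/kg at each hourly catheterization; 2 h control collection, then oral dosing. Urine volume and Na⁺ (flame photometry) reported for 1–6, 7–24 and 1–24 h post-dose periods.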

Canis familiaris [17] = experiment: urinary excretion collected at 7-24 hr time after oral administration in dog (four animals per dose) dosed at 0.05 mg/kg.; type: functional, Canis lupus familiaris, Urine
Canis familiaris [18] = experiment: urinary excretion collected at 1-24 hr time after oral administration in dog (four animals per dose) dosed at 3.12 mg/kg.; type: functional, Canis lupus familiaris, Urine
How it was run: (§5)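 Trained male beagles, four per dose, fasted 24 h with tap water ad libitum. The bladder was emptied by catheter, then 20 mL/kg tap water was given by stomach tube. Dogs were catheterized hourly with 4 mL/kg water orally each time, and the first 2 h served as control. Compound was given orally after the second catheterization. Urine volume and flame-photometric Na⁺ were measured over 1-6, 7-24 and 1-24 h.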

Canis familiaris [19] = experiment: urinary excretion collected at 1-6 hr time after oral administration in dog (four animals per dose) dosed at 0.05 mg/kg.; type: functional, Canis lupus familiaris, Urine; how it was run: as §5
Rattus norvegicus [20] = organism: Rattus norvegicus; experiment: Diuretic activity in the rats, determined by a modified Lipschitz test; type: functional, Urine
How it was run: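 Modified Lipschitz test: rats deprived of water 24 h, grouped in threes of similar weight in diuresis funnels. Oral dose of 50 mg/kg, suspended in 2% starch solution, by stomach tube.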

Rattus norvegicus [21] = organism: Rattus norvegicus; experiment: Saluretic activity in the rat measured as concentration of chloride in urine; type: functional
How it was run: (§6)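 Rats deprived of food 24 h, water ad libitum, dosed 50 mg/kg by stomach tube as suspension in 2% starch, no extra water load. Groups of three in diuresis funnels; urine over first 5 h collected. Na⁺ and K⁺ by flame photometry, Cl⁻ argentometrically; expressed as mequiv/kg.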

Rattus norvegicus [22] = organism: Rattus norvegicus; experiment: Saluretic activity in the rat measured as concentration of K+ in urine; type: functional; how it was run: as §6
[23] = It is the ratio, measured as saluretic activity in the dog as concentration of Cl- in urinary excretion (dose 0.1 mg/Kg, perorally) to that of (Na+)+(K+); type: functional, Urine; how it was run: as §2
[24] = It is the ratio, measured as saluretic activity in the dog as concentration of Na+ in urinary excretion (dose 0.1 mg/Kg, perorally) to that of K; type: functional, Urine; how it was run: as §2
[25] = It is the ratio, measured as saluretic activity in the dog as concentration of Na+ in urinary excretion (dose 0.4 mg/Kg, perorally) to that of K; type: functional, Urine; how it was run: as §2
Rattus norvegicus [26] = organism: Rattus norvegicus; experiment: Saluretic activity in the rat measured as concentration of Na+ in urine; type: functional; how it was run: as §6
[27] = Dissociation constant, pK1 was determined using sodium salt
[28] = Dissociation constant, pK2 was determined using sodium salt
Canis familiaris [29] = experiment: urinary excretion collected at 1-24 hr time after oral administration in dog (four animals per dose) dosed at 0.39 mg/kg.
Canis familiaris [30] = experiment: sodium excretion collected at 1-6 hr time after oral administration in dog (four animals per dose) at dose 0.39 mg/kg.; type: functional, Canis lupus familiaris; how it was run: as §4
Canis familiaris [31] = experiment: sodium excretion collected at 1-6 hr time after oral administration in dog (four animals per dose) at dose 1.56 mg/kg.; type: functional, Canis lupus familiaris; how it was run: as §4
Canis familiaris [32] = experiment: Urinary excretion collected at 7-24 hr time after oral administration in dog (four animals per dose) at dose 0.39 mg/kg.; type: functional, Canis lupus familiaris, Urine; how it was run: as §4
Rattus norvegicus [33] = organism: Rattus norvegicus; experiment: Effect on Urine flow in rats in comparison to furosemide activity

| Structure (SMILES) | Partition coefficient [1] | Solubility [2] [%] | Saluretic activity (Canis familiaris [3]) [m equiv 6hr-1 kg-1] | Saluretic activity (Canis familiaris [4]) [m equiv 6hr-1 kg-1] | Diuretic activity (Canis familiaris [5]) [ml kg-1 6hr-1] | Diuretic activity (Canis familiaris [6]) [ml kg-1 6hr-1] | Diuretic activity (Canis familiaris [7]) [ml kg-1 6hr-1] | Saluretic activity (Canis familiaris [9]) [m equiv 6hr-1 kg-1] | Saluretic activity (Canis familiaris [10]) [m equiv 6hr-1 kg-1] | Saldiuretic activity (Canis familiaris [13]) [m equiv 6hr-1 kg-1] | Saldiuretic activity (Canis familiaris [14]) [m equiv 6hr-1 kg-1] | Saldiuretic activity (Canis familiaris [15]) [m equiv 6hr-1 kg-1] | Diuretic activity (Rattus norvegicus [20]) [mL/kg] | Saluretic activity (Rattus norvegicus [21]) [m equiv 5hr-1 kg-1] | Saluretic activity (Rattus norvegicus [22]) [m equiv 5hr-1 kg-1] | Ratio [23] | Ratio [24] | Ratio [25] | Saluretic activity (Rattus norvegicus [26]) [m equiv 5hr-1 kg-1] | pKa [27] | also measured |
| --- | --- | --- | --- | --- | --- | --- | --- | --- | --- | --- | --- | --- | --- | --- | --- | --- | --- | --- | --- | --- | --- |
| CN(c1ccccc1)c1cc(NCc2ccco2)c(S(=O)(=O)[O-])cc1S(N)(=O)=O.[Na+] | 0.28 | 4 | 3.08 | 5.74 | 54.3 | 75.3 | 69.4 | 0.72 | 1.28 | 3.99 | 6.79 | 6.34 | 4.6 | 9.4 | 2.4 | 1.1 | 4.3 | 4.1 | 8.2 | 1 | Saluretic activity (Canis familiaris [8]): 0.2 m equiv 6hr-1 kg-1; Saldiuretic activity (Canis familiaris [11]): 1.17 m equiv 6hr-1 kg-1; Saluretic activity (Canis familiaris [12]): 5.26 m equiv 6hr-1 kg-1; Na+ excretion (Canis familiaris [16]): 1.29 mequiv kg-1; Urinary excretion (Canis familiaris [17]): 10.1 mL/kg; Urinary excretion (Canis familiaris [18]): 102 mL/kg; Urinary excretion (Canis familiaris [19]): 40.5 mL/kg; pKa [28]: 10.5; Urinary excretion (Canis familiaris [29]): 95.7 mL/kg |
| NS(=O)(=O)c1cc(S(=O)(=O)[O-])c(NCc2ccco2)cc1Oc1ccccc1.[Na+] | 0.12 | 20 | 1.19 | 4.89 | 30 | 36.4 | 71.4 | 0.15 | 0.34 | 0.27 | 5.47 | 1.65 | 4.1 | 9.6 | 2.1 | 0.8 | 1.2 | 3.5 | 7 | 0.5 | Saluretic activity (Canis familiaris [11]): 1 m equiv 6hr-1 kg-1; Na+ excretion (Canis familiaris [30]): 1.57 mequiv kg-1; Na+ excretion (Canis familiaris [31]): 4.97 mequiv kg-1; Urinary excretion (Canis familiaris [32]): 9.3 mL/kg; pKa [28]: 10.2; Volume (Rattus norvegicus [33]): 0.909 mL/min/kg |
